This is a sample that favours compounds with a hit; in the whole collection about 1.5% have one here.
CXCR6 block – CXCR6 receptor inhibitors, primary screen, cell-based, beta-arrestin, luminescence, CHO-K1 PathHunter, 1536-well. C-X-C chemokine receptor type 6 (Homo sapiens), O00574. inhibition, % at 20 µM. hit rate 0.36% among 360,000. AID 602244, 2012; in the data active = inhibition above about 34%, passing the limit was not always enough;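 note: antagonist mode with CXCL16 agonist at 10 nM final; 0% = 10 nM CXCL16 with DMSO and 100% = unstimulated wells without agonist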
Target sequence (O00574 whole entry, looked up): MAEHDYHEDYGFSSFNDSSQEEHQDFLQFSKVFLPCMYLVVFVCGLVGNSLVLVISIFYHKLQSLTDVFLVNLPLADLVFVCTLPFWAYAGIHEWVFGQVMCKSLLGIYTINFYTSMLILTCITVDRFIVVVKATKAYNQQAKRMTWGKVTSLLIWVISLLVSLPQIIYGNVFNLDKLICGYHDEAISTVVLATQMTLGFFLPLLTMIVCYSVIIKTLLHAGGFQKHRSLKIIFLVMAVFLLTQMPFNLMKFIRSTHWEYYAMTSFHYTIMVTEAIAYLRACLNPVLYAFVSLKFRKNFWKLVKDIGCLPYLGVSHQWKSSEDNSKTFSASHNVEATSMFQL
EBI2 antag – EBI2 receptor antagonists, beta-arrestin recruitment, primary screen, cell-based, luminescence, 7a,25-OHC stimulation, uHTS; inhibition, % at 5 µM; 7a,25-OHC stimulated; hit rate 0.81% among 360,000; in the data active = inhibition above about 38%;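 note: enzyme fragment complementation signal reports receptor beta-arrestin coupling in cells; 0% = agonist plus DMSO wells and 100% = wells without agonist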
APJ antagonist – antagonists of human apelin receptor APJ, primary screen, CHO-K1 cells, beta-arrestin complementation, luminescence; P35414; inhibition, % at 20 µM; hit rate 0.32% among 330,000;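 active = inhibition above about 40% at 20 µM, limit read from the data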;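 note: cells challenged with 10 nM apelin-13 agonist together with compound; plate controls were apelin-13 plus DMSO wells for no effect and DMSO wells lacking apelin-13 for full effect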
APJ ag – agonists of human apelin receptor APJ, primary screen, CHO-K1 cells, PathHunter beta-arrestin, luminescence. hit rate 0.11% among 330,000. AID 2520, 2010. 0% DMSO wells, 100% apelin. activation, % at 20 µM;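 active = activation more than six SD over the plate average, tested at 20 µM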;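 note: 0% = DMSO alone and 100% = apelin-13 at 10 nM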
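Test system: CHO-K1 APJ beta-arrestin complementation cell line. Amount: cell density 1000 per well. Controls: DMSO negative, 10 nM Apelin-13 positive. Signal: luminescent beta-gal fragment complementation, chemiluminescent substrate. Read-out basis: agonist-driven arrestin binding to APJ. Timing: compound stimulation 90 min at 25 °C, detection 60 min.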
CCR6 antag – CCR6 receptor antagonists, primary screen, cell-based, CHO-K1, luminescence, beta-arrestin, uHTS | hit rate 0.49% among 340,000 | AID 493098, 2011 | CHO-K1 CCR6 PathHunter beta-arrestin, CCL20-stimulated | inhibition, % at 20 µM | C-C chemokine receptor type 6 (Homo sapiens), P51684;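 active = compounds whose inhibition of the agonist-driven luminescence signal at 20 µM reaches about 50%, limit read from the data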;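 note: cells stimulated with CCL20 at 14 nM final; plate controls were DMSO with CCL20 for no effect and DMSO without agonist for full effect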
Target sequence (P51684 whole entry, looked up): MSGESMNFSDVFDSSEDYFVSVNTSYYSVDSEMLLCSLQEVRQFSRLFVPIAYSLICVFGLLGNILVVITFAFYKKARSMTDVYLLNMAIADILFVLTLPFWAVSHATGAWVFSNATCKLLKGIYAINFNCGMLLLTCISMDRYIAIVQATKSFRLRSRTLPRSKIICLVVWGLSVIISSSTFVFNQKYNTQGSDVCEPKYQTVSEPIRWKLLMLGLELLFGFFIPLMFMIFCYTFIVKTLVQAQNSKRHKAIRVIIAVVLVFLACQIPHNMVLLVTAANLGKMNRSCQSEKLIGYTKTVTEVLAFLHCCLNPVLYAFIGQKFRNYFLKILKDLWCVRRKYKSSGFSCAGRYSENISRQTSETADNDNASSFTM
* = called active by the depositor; x = no result given.

SMILES | CXCR6 block | EBI2 antag | APJ antagonist | APJ ag | CCR6 antag
CC1(C)OC(=O)C2=C(C[C@@H](C3CC3)O[C@@H]2C2CC2)O1 | -3.2 | -7.7 | x | x | x
CCC1(CC)Cc2ccccc2-c2nc(NN)[nH]c(=O)c21 | 29.2 | 2.9 | 13.9 | -7.0 | 50.2*
C=CCn1cccc(/C=C/C(=O)c2ccc(C(C)(C)C)cc2)c1=S | 19.4 | 44.5* | x | x | 36.8
O=C1C=CC(=O)N1CCCCCCN1C(=O)C=CC1=O | x | x | x | x | 103.5*
Cn1cccc1C(C#N)c1cccc(F)c1C#N (stereo unspecified) | 3.5 | -10.6 | 34.1 | -6.6 | 55.1*
CC1(C)Cc2c(ccc3ccccc23)/C(=C/C(=O)N2CCCCC2)N1 | 28.0 | 23.6 | 16.2 | -8.8 | 64.3*
CCOc1ccc(NC(=S)NNc2ccnc3cc(Cl)ccc23)cc1 | 3.4 | 17.1 | -3.5 | 6.1 | 13.3
CCCCCCCCCCCCC/C=C/[C@@H](O)[C@@H](N)CO | 15.9 | 10.2 | 21.7 | -5.0 | 66.7*
C=CCn1c(Sc2ncc([N+](=O)[O-])s2)n[nH]c1=O | 42.4* | 5.6 | 31.3 | 10.5 | 56.3*
CCN(CC)c1ccc(N=Nc2nn(C)c(C)c2[N+](=O)[O-])cc1 | 38.7 | 20.2 | 54.6* | -7.0 | 64.2*
O=S(=O)(Nc1cccc2ncccc12)c1cccs1 | 78.9* | 59.6* | 87.5* | -14.4 | 88.3*
N#Cc1cc([N+](=O)[O-])c(-n2nnc3ccccc32)c([N+](=O)[O-])c1 | 74.2* | -4.1 | 23.5 | 4.2 | x
COC(=O)/C=C/c1ccc(OC(=O)OC)c(OC(=O)OC)c1 | 3.3 | -4.4 | x | x | 11.8
CC(C)N1C(=O)/C(=C\c2nc3ccccc3c(=O)n2-c2ccccc2)c2ccccc21 | 11.9 | 55.5* | x | x | 23.6
O=C(CCl)N(O)c1ccc(C=Cc2ccccc2)cc1 | -1.4 | 5.1 | x | x | -10.0
CNc1ccc(N=Nc2cccc3ncccc23)cc1 | 41.4* | 34.4 | x | x | 60.9*
C[N+](C)(CC#Cc1ccccc1)CC(=O)c1ccc(Cl)cc1 | 7.7 | -3.4 | 42.1* | -8.0 | 20.5
O=c1oc2ccccc2c(Cl)c1CN1CCCCC1 | 96.5* | -2.3 | 86.5* | -7.6 | 92.3*
CCOC(=O)C1(CC)Oc2ccccc2C(c2ccc(OC)cc2)=C1C(=O)OC (stereo unspecified) | 48.0* | 13.8 | x | x | 28.1
Cc1cc(C)c2c(=O)n(CC(=O)NCCCN3CCN(c4ccccc4F)CC3)sc2n1 | x | x | -12.4 | 4.5 | 99.8*
O=C1ON=C(c2ccccc2)/C1=C/c1ccc(O)cc1 | 46.3* | -34.1 | 8.0 | -2.3 | 39.3
Cc1noc(C)c1S(=O)(=O)N1CCCN(C(=O)/C=C/c2ccccc2F)CC1 | 4.5 | 23.6 | 7.6 | -2.9 | 0.5
O=C(Nc1cccc(Cl)c1)c1cc(N=Nc2ccc([N+](=O)[O-])cc2Cl)ccc1O | 63.6* | 12.6 | 56.1* | -11.0 | 100.3*
COc1ccc2cc(/C=C/C(=O)N3CCN(CC(=O)N4CCCCCC4)CC3)ccc2c1 | -1.9 | 60.5* | 0.6 | 1.6 | 0.2
COc1ccc(C(C)=O)cc1Cn1c(C)c(C(=O)NCc2ccc(C(C)C)cc2)sc1=O | 9.2 | 15.0 | x | x | x
SMILES | CXCR6 block | EBI2 antag | APJ antagonist | APJ ag | CCR6 antag
CCOc1ccc(S(=O)(=O)Nc2ccccc2C(=O)N2CCOCC2)cc1 | -0.4 | -17.2 | 0.4 | 0.1 | 9.0
Cc1[nH]n(-c2ccccc2)c(=O)c1/C=N/N1C(=O)c2cccc3cccc(c23)C1=O | 52.5* | 1.8 | 18.1 | -4.7 | 73.5*
O=C(Nc1ccc(F)cc1)C(CCc1ccccc1)N1CCN(c2cccc(C(F)(F)F)n2)CC1 (stereo unspecified) | x | 2.3 | x | x | x
C/C(=N/OCO/N=C(/C)c1ccc(F)cc1)c1ccc(F)cc1 | -3.1 | 8.0 | -12.5 | 2.7 | 24.9
O=C(CCCN1C(=O)C(c2ccccc2)Oc2cccnc21)NCCc1ccc(Cl)cc1 (stereo unspecified) | -3.8 | 41.0 | 18.6 | -3.8 | 16.4
Cc1cc(C)c(S(=O)(=O)/N=C2/C=C(Sc3ncn[nH]3)C(=O)c3ccccc32)cc1C | 46.4* | 11.0 | x | x | 79.1*
COc1cccc(NC(=S)NC(=O)c2cncc(Br)c2)c1 | 34.7 | 2.4 | 19.6 | -3.2 | 43.1
O=C1ON=C(c2ccccc2)/C1=C/c1ccccc1 | -2.1 | -5.1 | 5.1 | 3.5 | 8.5
COc1ccc(NC(=O)CN2C(=O)/C(=C3\SC(=S)N(CCC(=O)O)C3=O)c3ccccc32)cc1 | 7.6 | -0.9 | -142.2 | 12.0 | 55.2*
CN(CCOc1ccccc1)C(=O)C1CCN(C(=O)c2ccc(Cl)cc2)CC1 | -9.6 | 64.1* | 9.8 | -4.0 | 17.4
O=[N+]([O-])c1ccc(O)c(N=Cc2sc3ccccc3c2O)c1 | 20.0 | 35.2 | x | x | 53.5*
Cc1ccc(OCCn2c(NC(=O)c3ccco3)nc3ccccc32)cc1 | 39.2* | 0.3 | 13.0 | -1.0 | 29.4
CCC(/C=C1\Sc2ccc(OC)cc2N1CCO)=C\c1sc2ccc(OC)cc2[n+]1CCO | 8.9 | 9.4 | -33.2 | -1.7 | 67.6*
O=C(O)C1C2CCC1C(O)C2 (stereo unspecified) | -0.6 | -2.2 | x | x | x
Cc1cc2c(cc1C)NC(c1c(C)n(C)n(-c3ccccc3)c1=O)C1=C(CC(C)(C)CC1=O)N2 (stereo unspecified) | 12.5 | 16.4 | 7.8 | -1.0 | 77.1*
Nc1nc2ccc(Cl)cc2cc1C(=O)NCc1ccc(Oc2ccccc2)cc1 | -12.3 | -13.6 | x | x | x
CN1C(=O)N(CC(=O)c2ccc3c(c2)OCO3)C(=O)C12CCCCC2 | -0.3 | -6.9 | x | x | x
O=C(/C=C/c1ccc2c(c1)OCCO2)N1CCN(c2ccc(F)cc2)CC1 | -1.0 | 44.3* | 13.4 | -2.1 | 11.8
O=C(c1cc(C2CCCCN2C(=O)CCCc2ccccc2)on1)N1CCOCC1 (stereo unspecified) | 1.9 | -8.5 | x | x | x
N#Cc1ccc(NC(=S)N2CCC3CC2c2cc(-c4ccc5c(c4)OCO5)ccc23)cc1 (stereo unspecified) | -9.1 | 8.6 | x | x | x
CCC(C(=O)OCC(=O)Nc1cc(Cl)ccc1Cl)c1ccccc1 (stereo unspecified) | 1.3 | 2.1 | 42.0* | 1.7 | 20.6
c1ccc(C(c2nnnn2Cc2ccco2)N2CCN(c3nc4ccccc4s3)CC2)cc1 (stereo unspecified) | 5.3 | 35.5* | 7.5 | -2.6 | 18.7
Cc1ccc(-c2[nH]ncc2C(=O)c2ccccc2C)c(O)c1 | -0.4 | 2.4 | 2.9 | -3.0 | -3.7
Nc1[nH]n2c(=O)cc(-c3ccccc3)nc2c1N=Nc1ccccc1 | 26.2 | 7.0 | 37.2 | -5.1 | 51.0*
C=CCOc1cccc(C(=O)/C=C2/C(=O)Nc3ccccc32)c1 | 34.9 | 84.4* | -1.1 | 2.2 | 45.8
CC(C)Cc1ccc(-c2cc3nc(NCCCn4ccnc4)ccn3n2)cc1 | -26.1 | 29.4 | x | x | x
COc1ccc(NC(=O)Cc2ccc(Cl)c(Cl)c2)cn1 | -4.2 | 3.5 | -0.8 | -1.5 | -9.6
